# Source: PubChem
# VIM-2 inhibitor = inhibitors of Pseudomonas aeruginosa VIM-2 metallo-beta-lactamase; purified VIM-2, nitrocefin hydrolysis, epi-absorbance fluorescence; inhibition, % at 5.6 µM; 0.89% of 290,000 active;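 active = inhibition above the mean of all tested compounds plus 3 SD, cutoff set per screening run, cut at about 7.5% in these data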;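 note: red hydrolysis product quenches plate fluorescence so inhibitors raise well fluorescence; 0% = enzyme with DMSO and 100% = DMSO without enzyme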
# ARFGAP1 inhibitor = inhibits rat ARF GTPase activating protein 1 | Q62848 | Arfgap1-stimulated ARF1 GTP hydrolysis, GDP FP detection | inhibition, % at 16.5 µM | 0.26% of 360,000 active | AID 651572;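 active = inhibition above a per-plate limit, mean inhibition of low control wells plus 3 SD, cut at about 25% in these data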;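 note: 0% = DMSO wells with enzyme and 100% = wells lacking Arfgap1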
# Target sequence (Q62848 1-136 limits assumed): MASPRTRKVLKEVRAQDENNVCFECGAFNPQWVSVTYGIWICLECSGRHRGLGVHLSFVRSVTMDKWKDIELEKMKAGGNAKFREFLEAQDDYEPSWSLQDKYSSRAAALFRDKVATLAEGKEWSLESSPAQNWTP
#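 Material: truncated rat Arfgap1 GAP domain; Incubation: compound-enzyme preincubation 20 min, reaction 120 min, detection 60 min, 25 °C; Read-out: percent inhibition of Arfgap1-stimulated GTP hydrolysis; Technique: FP, GDP Alexa 633 tracer displaced from anti-GDP antibody, 620/688 nm; Controls: No-Arfgap1 wells (100%) versus DMSO full-reaction wells (0%); Replication: single well per compound.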
# IMP-1 inhibitor = inhibitors of Pseudomonas aeruginosa IMP-1 metallo-beta-lactamase; purified IMP-1, nitrocefin hydrolysis, epi-absorbance fluorescence; inhibition, % at 5.6 µM; 0.45% of 290,000 active; AID 1556;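 active = inhibition above the mean plus 3 SD of all compounds in the same screening run, cut at about 4.5% in these data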;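 note: 0% = IMP-1 with DMSO and 100% = DMSO wells lacking enzyme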
#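 System: Purified IMP-1 | Read-out basis: Percent enzyme inhibition | Controls: IMP-1 with DMSO as 0%, enzyme-free DMSO as 100% | Replicates: One well per compound | Doses: 5.6 µM nominal single concentration | Detection: Epi-absorbance fluorescence, 480 nm excitation, 530 nm emission | Incubation: 25 °C, 15 min preincubation, 25 min reaction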
# ASAP1 GAP inh = blocks human ASAP1-stimulated Arf1 GTP hydrolysis. GDP FP detection. AID 624377. 0.19% of 360,000 active. inhibition, % at 16.5 µM; in the data active = inhibition above about 25%;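 note: 0% = vehicle with enzyme and substrate and 100% = no enzyme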
# Calb FLC = affects C. albicans growth with fluconazole; C. albicans CaCi-2 + fluconazole, Alamar Blue growth, 48 h; growth inhibition, % (no concentration beside the values); 0.57% of 300,000 active;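 active = growth inhibition above about 58% in most replicates, limit read from the data, passing the limit was not always enough; inconclusive = exactly half the replicates above a set limit; inactive = most replicates below a set limit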;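 note: all wells also contain fluconazole at 8 µg/ml as a sub-toxic cotreatment; 0% = median of DMSO wells and 100% = median of geldanamycin control wells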
# PHOSPHO1 inh = blocks human PHOSPHO1 phosphatase activity | 1.1% of 290,000 active | AID 1565 | Q8TCT1 | recombinant PHOSPHO1, absorbance phosphatase assay | inhibition, % at 13.3 µM; in the data active = inhibition above about 60%
# Target sequence (Q8TCT1 whole entry, looked up): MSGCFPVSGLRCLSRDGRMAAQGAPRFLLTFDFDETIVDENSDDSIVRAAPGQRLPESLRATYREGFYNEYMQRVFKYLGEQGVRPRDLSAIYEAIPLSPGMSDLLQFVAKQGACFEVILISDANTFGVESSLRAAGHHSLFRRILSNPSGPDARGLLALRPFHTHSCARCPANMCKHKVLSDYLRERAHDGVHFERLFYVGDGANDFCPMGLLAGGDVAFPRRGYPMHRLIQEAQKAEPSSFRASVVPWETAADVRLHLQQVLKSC
# The depositor's hits bear a star; ? = inconclusive; . = not tested or not shown. Only some compounds are listed: those with a hit (about 2.6% of all), similar ones and a draw of the others.
SMILES,VIM-2 inhibitor,ARFGAP1 inhibitor,IMP-1 inhibitor,ASAP1 GAP inh,Calb FLC,PHOSPHO1 inh
O=C(NCCc1ccccc1)C(=O)NCC1OCCN1S(=O)(=O)c1ccc2c(c1)OCCO2 (configuration not stated),0.4,7.1,-0.1,-6.3,1.1,-15.9
O=C(Cn1cccc1C(=O)c1ccccc1)NCCCc1ccccc1,-2.7,6.7,-2.4,-2.0,-5.6,49.6
Cn1c(=O)n(-c2ccccc2)c(=O)c2c3c(sc21)COC(C)(C)C3,-2.0,-2.7,-2.4,-0.2,12.8,15.6
CC(=O)C1=C(C)NC(=S)NC1c1ccccc1 (configuration not stated),.,8.8,.,8.9,.,.
COc1cc2c(cc1OC)-c1c(OC)c(OC)cc3ccnc(c13)C2=O,9.0*,5.7,-6.0,5.2,22.2,-20.9
COC(=O)c1sc(S(=O)(=O)NCCCN(C)C)c(C(=O)OC)c1C,-0.3,-1.6,-1.6,-4.9,-0.4,79.8*
CCOC(=O)N1CCC(N2C(=O)c3ccccc3C2=O)CC1,-0.4,-8.5,-1.4,1.2,6.9,99.1*
CCOc1ccc(Nc2cc(C)nc3nc(C)nn23)cc1,8.4*,2.2,1.2,18.9,6.4,3.7
COCc1cc(C)nc2sc(C(=O)Nc3nccs3)c(N)c12,1.9,-1.4,-3.7,8.1,7.6,82.8*
COC(=O)c1c(C)oc2c1cc(NS(=O)(=O)c1ccc(C(=O)O)cc1)c1ccccc12,0.3,4.8,7.3*,0.2,0.1,-21.1
CC1Cc2ccccc2N1Cc1nc2scc(-c3cccs3)c2c(=O)[nH]1 (configuration not stated),-2.0,10.5,0.7,-10.6,2.2,87.8*
N=C1C(c2nc(-c3ccc(Br)cc3)cs2)=C(O)CN1NC(=O)c1ccc([N+](=O)[O-])cc1,-0.7,-5.1,-2.2,20.5,8.1,46.4
COc1ccc(N2C(=O)c3n[nH]c(C)c3C2c2cccc(C(F)(F)F)c2)cc1 (configuration not stated),.,0.1,.,-3.8,.,.
O=C(Nc1sc2c(c1C(=O)O)CCCCC2)c1ccco1,-1.0,6.6,-2.4,-3.8,25.1,4.6
Cc1cccc(-n2c(-c3csc4ccccc34)n[nH]c2=S)c1,-2.6,2.5,-3.3,-0.8,35.9,-0.3
Cc1ccc(-c2ccnc(=S)[nH]2)cc1,0.0,5.0,-0.6,-6.8,-9.5,89.9*
Cc1ccc(-c2n[nH]c(=S)n2/N=C/c2cccs2)cc1,1.6,-14.0,-2.5,-7.1,-3.0,27.1
COCCN1C[C@@H](CO)O[C@@H](n2cnc3c(N(C)C(C)C)ncnc32)C1,.,-6.6,.,-2.8,.,.
O=C(Oc1c(CN2CCOCC2)cc(Cl)c2cccnc12)c1ccccc1,2.3,0.5,-2.1,-6.9,117.6*,-14.7
Cc1cccc(C(=O)NC(=S)Nc2ccc(S(=O)(=O)N3CCCCC3)cc2)c1,-3.4,-0.8,-3.6,-9.7,-28.3,-21.8
Cc1cc(Br)ccc1OCC(=O)NNC(=O)Cc1ccccc1,-1.8,1.3,0.1,-2.5,-1.2,4.5
O=C1SC(c2ccccc2)=N/C1=C/c1ccco1,-0.4,2.9,1.9,10.3,5.9,72.9*
CCCCN1CC(COCc2ccccc2)Oc2cccc(Sc3ccc(OC)c(OC)c3)c2S1(=O)=O (configuration not stated),.,-4.0,.,2.2,.,.
C/C(=N\NC(=O)CCC(=O)Nc1ccc(C)c(C)c1)c1cccs1,-3.1,1.3,-1.1,-3.3,-1.4,36.7
Nc1[nH]c(C(=O)c2ccccc2)c(-c2ccc(Cl)cc2)c1C(=O)c1c[nH]c2ccc(Br)cc12,.,18.3,.,7.7,.,.
SMILES,VIM-2 inhibitor,ARFGAP1 inhibitor,IMP-1 inhibitor,ASAP1 GAP inh,Calb FLC,PHOSPHO1 inh
COc1ccc(Nc2cc(C)nc3nc(C)nn23)c(OC)c1,12.2*,1.6,-3.1,-6.1,12.3,-3.7
COc1ccc(S(=O)(=O)Nc2ccc(F)c(F)c2)cc1Cl,0.3,-0.3,4.6*,2.3,4.4,24.6
FC(F)(F)c1cccc(NC(=S)NCc2ccccn2)c1,0.4,-12.5,-0.2,7.7,-7.8,-4.9
Cc1cccc(NC(=O)NNC(=O)c2cc3ccccc3cc2O)c1C,-3.0,-36.1,-0.9,-2.1,65.2*,-24.1
Cc1ccccc1CN1CCN(Cc2cc(=O)c3ccccc3[nH]2)CC1CCO (configuration not stated),-1.8,1.3,8.3*,-11.4,2.7,19.0
CC(C)[C@H](NC(=O)c1ccc(Cl)cc1Cl)C(=O)N1CCC[C@H]1C(=O)NCCc1ccccc1Cl,.,12.9,.,-4.9,.,.
C[C@H](c1ccccc1)N1C[C@@H](COCc2ccccc2)Oc2cccc(Oc3ccc(C(C)(C)C)cc3)c2S1(=O)=O,.,0.8,.,0.8,.,.
Cc1ccc(NCc2nnc(SCC(=O)Nc3ncc(C)s3)n2Cc2ccco2)c(C)c1,-2.5,8.1,-1.9,10.7,-2.7,73.2*
O=C1Nc2ccccc2-n2nnnc2C1N1CCN(c2ccc(C(F)(F)F)cn2)CC1 (configuration not stated),.,-8.7,.,11.2,.,.
Cc1nc2ccccc2c2oc(C(=O)N3CCCC(C)C3)cc12 (configuration not stated),9.6*,-7.1,-0.7,4.0,2.1,15.9
O=C(CC(CC(=O)c1ccc(Cl)cc1)c1ccccc1C(=O)O)c1ccc(Cl)cc1,11.6*,-2.1,-3.5,-6.9,-9.3,19.3
Cc1nc(N)sc1-c1csc(Nc2ccccn2)n1,-2.9,6.6,-4.3,3.4,-9.2,70.2*
CCOC(=O)C1(CCC(C)C)CC(CSc2nc3ccccc3[nH]2)OC1=O (configuration not stated),-3.8,-2.4,-4.1,4.0,-13.0,71.2*
Fc1cccc(-n2cc(-c3ccccc3)c3c(=S)nc[nH]c32)c1,-3.3,-7.2,-2.6,11.8,101.3*,-126.4
CCN(CC)S(=O)(=O)c1ccc(N2CCOCC2)c(NC(=O)COc2ccccc2C#N)c1,1.4,9.5,-3.0,37.2*,1.7,36.0
COc1cccc2c1cc1c(=O)n(CC(=O)NCCCN3CCN(C)CC3)nc(C)n12,10.3*,7.6,-1.8,2.9,4.9,39.9
COc1ccc(-c2cc(=O)c3cccc(CC(=O)O)c3o2)cc1,.,3.7,.,1.5,.,.
COC(=O)[C@]12C[C@H](CC(=O)N3CCN(C(=O)C4CC4)CC3)C(=O)N(CCC3=CCCCC3)C1=C[C@H](C(C)(C)C)O[C@@H]2C,.,-11.0,.,9.2,.,.
O=C(c1ccoc1)N1CCC2(CC1)Oc1ccc(F)cc1C(=O)C21CC(c2cccnc2)=NO1 (configuration not stated),.,6.2,.,13.3,51.0,35.3
CC1CCN(c2nc3ccc(C(=O)NCCCN4CCCCC4)cc3s2)CC1,10.1*,-0.8,-7.0,0.1,-15.0,20.2
CCCc1cc(NCCN(C)C)n2c(nc3ccccc32)c1C#N,8.3*,-11.5,-4.2,11.8,6.9,35.6
Cc1c2c(n3c(nc4ccccc43)c1C#N)N(Cc1cccnc1)CC2,9.6*,.,-1.8,.,.,.
O=C1CCCCN1CCC(=O)N1CCCC(N2CCN(c3ccccc3)CC2)C1 (configuration not stated),-1.1,11.3,-2.1,-8.2,4.3,75.4*
